Assay [1] has as its system Mycobacterium tuberculosis. Description: Antimicrobial activity against Mycobacterium tuberculosis H37Rv after 21 days by micro-broth dilution method. The settings on record: 504 h. The format is functional. A general note: In broth dilution the organism is exposed to a series of concentrations in liquid medium.
For assay [2], the system named is HCT-116. In words: Cytotoxicity against human HCT116 cells after 4 days by WST-1 assay. Type of assay: cell-based. The settings on record: HCT-116, 96 h. In outline: (§1)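 Cells cultured in DMEM with 10% fetal calf serum. Seeded at 3000 cells/well, treated 24 h later with 9 concentrations from 100 nM to 100 µM, 8 replicates each. Viability read by WST-1 after 4 days of treatment. IC50 derived by curve fitting.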

A short description of assay [3]: Cytotoxicity against human GM637 cells after 4 days by WST-1 assay. Type of assay: cell-based. The settings on record: GM637, 96 h. A digest of the protocol: as §1
In general terms: Tetrazolium assays rely on reduction of a dye to a coloured formazan, in cell work by metabolically active cells.

Converted amounts (≈) assume the structure as drawn.

As usually defined, the MIC is the smallest concentration in the dilution series that meets the test's criterion for growth inhibition. As a reminder, the IC50 is the point on the concentration scale where inhibition reaches its midpoint. Lower therefore signals greater potency.

Compound `O=C1CC(Sc2nc[nH]n2)C(=O)N1c1ccccc1` (stereo not drawn) showed an MIC in assay [1] of 18.2 µM (≈ 4.99 µg/mL). Besides, the IC50 came out at 17 µM in assay [2] and 15 µM in assay [3].

On to `O=C(c1ccc2[nH]ccc2c1)N1CCN(C2c3ccccc3-c3ccccc32)CC1`, for which the MIC in assay [1] is > 318 µM.

With `COc1ccc(N2C(=O)CC(Sc3nnc[nH]3)C2=O)cc1` (stereo not drawn), in assay [1], the MIC turned out to be 16.4 µM (≈ 4.99 µg/mL).

Regarding `O=C1CC(N2CCN(C3c4ccccc4-c4ccccc43)CC2)C(=O)N1c1ccccc1` (stereo not drawn), in assay [1], the minimum inhibitory concentration (MIC) was found to be 94.4 µM (≈ 40 µg/mL). For the same compound, the concentration for half-maximal inhibition (IC50) in assay [2] and in assay [3] was > 100 µM in each case.

In assay [1], `O=C1CC(N2CCN(C3c4ccccc4-c4ccccc43)CC2)C(=O)N1Cc1ccccc1` (stereo not drawn) displayed an MIC of 91.4 µM (≈ 40 µg/mL).

Take `O=C1CC(N2CCc3ccccc3C2)C(=O)N1c1ccccc1` (stereo not drawn): in assay [1], the lowest concentration to inhibit growth (MIC) was 8.2 µM (≈ 2.51 µg/mL). Also, the concentration for half-maximal inhibition (IC50) in assay [2] and in assay [3] was > 100 µM in each case.

Turning to `O=C1CC(N2CCc3ccccc3C2)C(=O)N1Cc1ccccc1` (stereo not drawn), the MIC in assay [1] stood at 31.2 µM (≈ 10 µg/mL). For the same compound, the 50% inhibitory concentration (IC50) in assay [2] and in assay [3] was > 100 µM in each case.

On to `O=C1CC(n2ccnc2)C(=O)N1c1ccccc1` (stereo not drawn), for which the MIC in assay [1] turned out to be 82.9 µM (≈ 20 µg/mL). Besides, the concentration for half-maximal inhibition (IC50) in assay [2] and in assay [3] was > 100 µM in each case.

In assay [1], `COc1ccc(N2C(=O)CC(n3ccnc3)C2=O)cc1` (stereo not drawn) displayed a minimum inhibitory concentration (MIC) of 55.3 µM (≈ 15 µg/mL).

Consider `O=C1CC(c2c(-c3ccccc3)cc3ccccn23)C(=O)N1c1ccccc1` (stereo not drawn), for which the MIC in assay [1] amounted to 109 µM (≈ 40 µg/mL). For the same compound, the IC50 in assay [2] and in assay [3] was > 100 µM each time.

`O=C1CC(c2c(-c3ccccc3)cc3ccccn23)C(=O)N1Cc1ccccc1` (stereo not drawn) came in with an MIC in assay [1] of 52.6 µM (≈ 20 µg/mL).

With `O=C1CC(c2c3c([N+](=O)[O-])cc([N+](=O)[O-])cc3c3ccccn23)C(=O)N1c1ccccc1` (stereo not drawn), in assay [1], the minimum inhibitory concentration (MIC) came out at 46.5 µM (≈ 20 µg/mL). Besides, the IC50 in assay [2] and in assay [3] was > 100 µM throughout.

For `NNC(=O)c1ccncc1` [ISONIAZID], inhibition of growth in assay [1] (MIC) required 0.4 µM (≈ 0.0549 µg/mL).

For `Oc1cc(Cl)ccc1Oc1ccc(Cl)cc1Cl` [TRICLOSAN], 34.5 µM (≈ 9.99 µg/mL) was the least that counted as inhibitory in assay [1] (MIC).

Source of the values: ChEMBL document CHEMBL3098007, “Synthesis of 3-heteryl substituted pyrrolidine-2,5-diones via catalytic Michael reaction and evaluation of their inhibitory activity against InhA and Mycobacterium tuberculosis” (Eur J Med Chem, 2014).
